We go through one compound from ChEMBL document CHEMBL4190353, “Synthesis, structure-activity relationships and preliminary mechanism of action of novel water-soluble 4-quinolone-3-carboxamides as antiproliferative agents” (Eur J Med Chem, 2017).

Calls of active or inactive are those of the source. The calls are words filed in the database; no cut-off is given here.

The subject of test [1] is HCT-116. In words: Induction of apoptosis in human HCT116 cells assessed as early apoptotic cells level at 2 uM incubated for 24 hrs by Annexin V-FITC/PI staining based cytometry (reference value: 1.3%). In kind it is functional.
Test [2] relates to HCT-116. In words: Induction of apoptosis in human HCT116 cells assessed as subG1 phase cells level at 4 uM incubated for 24 hrs by […]PI staining based cytometry (reference value: 1%). In kind it is functional. The essentials: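 Cells were treated for 24 h, then fixed in 75% ethanol at -20 °C overnight. RNA was digested with 0.2 mg/mL RNase A for 30 min at 37 °C. Cells were stained with 50 µg/mL PI for 30 min in the dark, and DNA content was read by flow cytometry.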

The test system of test [3] is HCT-116. The test can be described thus: Induction of apoptosis in Bax-/- human HCT116 cells assessed as increase in cleaved PARP level pre-incubated with 20 uM pan-caspase inhibitor Z-VAD-FMK for 5 hrs followed by compound addition and further incubated for 48 hrs by Western blot method. The class given is functional, cell-based. The essentials: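 Cells were pretreated for 5 h with DMSO or 20 µM Z-VAD-FMK before compound exposure. Lysates were made in SDS buffer and quantified by BCA. Proteins were run on 10% SDS-PAGE, transferred to PVDF, and probed with cleaved PARP (1:1000) and GAPDH (1:5000) loading control, with ECL detection.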

Test [4] concerns HCT-116. In words: Induction of apoptosis in Bax-/- human HCT116 cells assessed as necrotic cells level at 4 uM incubated for 48 hrs by Annexin V-FITC/PI staining based cytometry (reference value: 0.3%). The class given is functional. The essentials: (§1)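 Cells were plated at 5×10^5 per well and treated once 80% confluent. After trypsinisation and two washes in ice-cold PBS (pH 7.4), cells were stained with Annexin V-FITC and PI for 15 min at room temperature in the dark. Analysis was by flow cytometry. The legend gives vehicle or 4 µM for the p53-/- and Bax-/- lines.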

The subject of test [5] is HCT-116. The test can be described thus: Induction of apoptosis in Bax-/- human HCT116 cells assessed as viable cells level at 4 uM incubated for 48 hrs by Annexin V-FITC/PI staining based cytometry (reference value: 95.2%). In kind it is functional. In short, it runs like this: as §1
For test [6], the system named is HCT-116. The test can be described thus: Cytotoxicity in human HCT116 cells assessed as reduction in cell viability pre-treated with 7.5 mM L-NAC followed by 16 to 32 uM compound addition and further incubated for 24 hrs by CCK8 assay. The class given is functional, cell-based. In short, it runs like this: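 HCT116 cells were pretreated with H2O, 7.5 mM L-NAC or 7.5 mM GSH, then exposed to 4, 16 or 32 µM for 24 h. Viability was read by CCK-8, with 1 h reagent incubation at 37 °C and absorbance at 450 nm. n=3.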
In general terms: Tetrazolium assays rely on reduction of a dye to a coloured formazan, in cell work by metabolically active cells.

Test [7] concerns HCT-116. The test can be described thus: Inhibition of colony formation of human HCT116 cells pre-treated with 7.5 mM L-NAC for 2 hrs followed by 16 to 32 uM compound addition and further incubated for 24 hrs and measured after 10 days post dose in fresh medium by crystal violet staining based photography. The class given is functional, cell-based. In short, it runs like this:
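HCT116 seeded at about 300 per well in 12-well plates and grown 2 h. Pre-treated 2 h with H2O, 7.5 mM L-NAC or GSH, then exposed to compound for 24 h. Colonies grown 10 days in fresh medium, stained with crystal violet and counted. Triplicate wells.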

In test [8] the test system is HCT-116. The test can be described thus: Inhibition of colony formation of human HCT116 cells incubated for 24 hrs by crystal violet staining based photography. The class given is functional, cell-based. The essentials:
(§2)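 Cells (HCT116, RKO, HCT116 p53-/-, HCT116 Bax-/-) seeded at 300 per well in 12-well plates for 48 h, then treated 24 h. Drug medium replaced with fresh medium; about 10 days later colonies stained 15 min with crystal violet, photographed and counted. Run in triplicate.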

The test system of test [9] is HCT-116. The test can be described thus: Induction of apoptosis in human HCT116 cells assessed as increase in cleaved PARP level at 4 to 8 uM incubated for 24 hrs by Western blot method. The class given is functional, cell-based. In short, it runs like this:
(§3)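 Lysates were made in SDS buffer (2% SDS, 50 mM Tris-HCl pH 6.8) and quantified by BCA. Equal protein was run on 10% SDS-PAGE and transferred to PVDF. Membranes were blocked in 5% milk, probed overnight at 4 °C for cleaved PARP (1:1000) with GAPDH (1:5000), and detected with HRP secondary antibody and ECL.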

For a further test, the system named is MCF7. The test can be described thus: Cytotoxicity against human MCF7 cells assessed as reduction in cell viability incubated for 24 hrs by MTT assay. In kind it is functional, cell-based. As to conditions: MCF7, 24 h. The essentials: (§4)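 Cells were kept in McCoy's 5A with 10% fetal bovine serum, streptomycin and 100 units·mL⁻¹ penicillin at 37 °C under 5% CO₂/95% air. Viability was read by MTT optical density. IC50 is the concentration that lowers optical density by 50% relative to untreated cells. Values are means with SD of at least three independent determinations.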

The subject of test [10] is HCT-116. The test can be described thus: Induction of apoptosis in Bax-/- human HCT116 cells assessed as increase in cleaved PARP level incubated for 48 hrs by Western blot method. The class given is functional, cell-based. In short, it runs like this: as §3
On the technique in general: A western blot detects proteins with antibodies after separation by electrophoresis.

Test [11] relates to HCT-116. The test can be described thus: Induction of apoptosis in human HCT116 cells assessed as early apoptotic cells level pre-incubated with 20 uM pan-caspase inhibitor Z-VAD-FMK for 5 hrs followed by compound addition and further incubated for 48 hrs by Annexin V-FITC/PI staining based cytometry (reference value: 1.1%). In kind it is functional. On the set-up: scale not given: the % may be the effect or the level left.

The next test concerns HEp-2. The test can be described thus: Cytotoxicity against human Hep2 cells assessed as reduction in cell viability incubated for 24 hrs by MTT assay. The class given is functional, cell-based. To be noted: HEp-2, 24 h. The essentials:
as §4

Test [12] deals with HCT-116. The test can be described thus: Inhibition of colony formation of human HCT116 cells incubated for 24 hrs and measured after 10 days post dose in fresh medium by crystal violet staining based photography. In kind it is functional, cell-based. In short, it runs like this:
as §2

The test system of test [13] is HCT-116. The test can be described thus: Inhibition of colony formation of Bax-/- human HCT116 cells at 4 to 16 uM incubated for 24 hrs by crystal violet staining based photography. In kind it is functional, cell-based. The essentials: as §2
For test [14], the system named is HCT-116. The test can be described thus: Cytotoxicity against Bax-/- human HCT116 cells assessed as reduction in cell viability incubated for 24 hrs by CCK8 assay. In kind it is functional, cell-based. The essentials: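 Cells were seeded at 3×10^4 per well, grown 24 h, then exposed to increasing concentrations for 24 h. CCK-8 reagent was added for 1 h at 37 °C and absorbance was read at 450 nm. Cells were kept in McCoy's 5A with 10% FBS, and n=3.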

The next test relates to PC-3. In words: Cytotoxicity against human PC3 cells assessed as reduction in cell viability incubated for 24 hrs by MTT assay. In kind it is functional, cell-based. As to conditions: PC-3, 24 h. The essentials: as §4
For test [15], the system named is HCT-116. In words: Induction of apoptosis in Bax-/- human HCT116 cells assessed as late apoptotic cells level incubated for 48 hrs by Annexin V-FITC/PI staining based cytometry (reference value: 0.1%). In kind it is functional. In short, it runs like this: as §1
For test [16], the system named is HCT-116. In words: Induction of apoptosis in human HCT116 cells assessed as late apoptotic cells level at 2 uM incubated for 24 hrs by Annexin V-FITC/PI staining based cytometry (reference value: 0.5%). In kind it is functional.
For test [17], the system named is HCT-116. The test can be described thus: Induction of apoptosis in Bax-/- human HCT116 cells assessed as necrotic cells level incubated for 48 hrs by Annexin V-FITC/PI staining based cytometry (reference value: 0.2%). The class given is functional. The essentials:
as §1

Test [18] concerns HCT-116. In words: Induction of apoptosis in human HCT116 cells assessed as late apoptotic cells level pre-incubated with 20 uM pan-caspase inhibitor Z-VAD-FMK for 5 hrs followed by compound addition and further incubated for 48 hrs by Annexin V-FITC/PI staining based cytometry (reference value: 0.0%). The class given is functional. Also noted: scale not given: the % may be the effect or the level left.

In test [19] the test system is HCT-116. In words: Induction of apoptosis in Bax-/- human HCT116 cells assessed as early apoptotic cells level incubated for 48 hrs by Annexin V-FITC/PI staining based cytometry (reference value: 6.8%). In kind it is functional. The essentials:
as §1

Take `CCN(CC)CCCNC(=O)c1cn(CCCc2ccccc2)c2cc(Cl)ccc2c1=O.Cl`: the Activity in the test with HCT-116 [1] was 18.2%; in the test with HCT-116 [2], 14.2%; with HCT-116 [4], 2.1%; with HCT-116 [5] it was 71.5%; with HCT-116 [11], 14.2%; in the test on HCT-116 [14], “Dose-dependent effect”. For the same compound, the Activity with HCT-116 [15] stood at 1.7%; in the test with HCT-116 [16], 1.5%; in the test with HCT-116 [17], 0.2%; in the test on HCT-116 [18], 2%; in the test on HCT-116 [19], 33%. Besides, the result with HCT-116 [3] and in the test on HCT-116 [6] was inactive. The inhibition entry in the test on HCT-116 [7] is “inactive”. The inhibition entry with HCT-116 [8] and in the test with HCT-116 [12] was “Dose-dependent effect” each time. In addition, the outcome with HCT-116 [9] and in the test with HCT-116 [10] was Active. The IC50 with MCF7 came to 5.02 µM; with HEp-2, 3.53 µM; in the test with PC-3, 6.41 µM. Further, in the test with HCT-116 [13], the inhibition entry is “Active”.

A word on the IC50: it is the midpoint of a concentration-inhibition curve.
